Sampled rows, rich in hits. Any-hit rate of the full collection: about 2.6%.
MEKK2 mut-MEK5: signal of MEK5 binding to mutant human MEKK2 PB1 domain. bead flow cytometry, Alexa488-MEK5 binding to MEKK2 mutant. percent response, % at 10 µM. hit rate 0.35% among 290,000. AID 1530; in the data active = percent response above about 24%, passing the limit was not always enough
Lipid droplet: hepatic lipid droplet formation modulation; AML12 mouse hepatocytes, oleate lipid droplets, BODIPY imaging; inhibition, % at 6.5 µM; hit rate 0.4% among 240,000; AID 1656;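 active = lipid droplet intensity inhibited by at least 50%, with more than 500 cells counted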
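Assay system: AML12 hepatocytes (mouse); Probe or stimulus: oleic acid at 100 µM to induce lipid droplet formation; Dosing: compound at 6.5 µM only; Schedule: compound with oleate, overnight; Detection: fluorescence imaging, 20x objective, two fields per well; Measure: % inhibition of lipid droplet signal.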
MEKK2 WT-MEK5: raises or lowers MEK5 binding to wildtype human MEKK2 PB1 domain | Q9Y2U5 | bead flow cytometry, Alexa488-MEK5 binding to MEKK2 WT; actives lie on both sides | binding response (% of control), % at 10 µM | hit rate 1.1% among 290,000 | AID 1531; in the data active = binding response below about 67% or above about 130%
MEKK3 PB1 HTS: modulators (inhibitors or enhancers) of MEK5 binding to human MEKK3 PB1 domain; Q99759; bead-based flow cytometry, Alexa488-MEK5 binding to MEKK3; actives lie on both sides; 0 = blocked by unlabeled MEK5, 100 = vehicle; binding response (% of control), % at 10 µM; hit rate 1.4% among 290,000;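 active = binding response more than 3 SD above or below the average of its plate-row segment, actives on both sides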;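 note: Alexa488 bead fluorescence after subtracting the streptavidin-only scavenger bead signal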
Target sequence (Q99759 whole entry, looked up, the tested form may be a part): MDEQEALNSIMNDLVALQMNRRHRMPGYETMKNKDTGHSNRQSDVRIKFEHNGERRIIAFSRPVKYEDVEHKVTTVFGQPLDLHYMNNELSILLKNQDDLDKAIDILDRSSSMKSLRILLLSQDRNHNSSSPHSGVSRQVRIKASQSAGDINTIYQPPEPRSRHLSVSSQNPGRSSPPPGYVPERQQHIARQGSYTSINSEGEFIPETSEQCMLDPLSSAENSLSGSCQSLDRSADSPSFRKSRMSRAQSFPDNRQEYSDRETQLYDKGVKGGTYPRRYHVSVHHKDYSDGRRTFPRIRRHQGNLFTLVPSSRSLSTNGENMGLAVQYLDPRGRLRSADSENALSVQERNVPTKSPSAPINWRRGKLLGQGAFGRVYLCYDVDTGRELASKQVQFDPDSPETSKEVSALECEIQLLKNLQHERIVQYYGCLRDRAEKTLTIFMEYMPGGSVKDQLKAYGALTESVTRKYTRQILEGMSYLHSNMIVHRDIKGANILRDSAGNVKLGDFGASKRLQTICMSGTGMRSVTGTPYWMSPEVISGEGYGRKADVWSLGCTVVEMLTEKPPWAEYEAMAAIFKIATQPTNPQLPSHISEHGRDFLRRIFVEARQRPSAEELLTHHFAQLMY
MEKK2wt confirm: raises or lowers MEK5 binding to wildtype human MEKK2, retest; shares compounds with MEKK3 PB1 HTS; bead flow cytometry, Alexa488-MEK5 binding to MEKK2 WT; actives lie on both sides; binding response (% of control), % at 10 µM; hit rate 2.4% among 5,900; AID 1892; in the data active = binding response below about 16% or above about 210%; inactive = in between
MEKK2mut-MEK5: signal of MEK5 binding to mutant human MEKK2, retest | shares compounds with MEKK3 PB1 HTS | hit rate 2% among 5,900 | bead flow cytometry, Alexa488-MEK5 binding to MEKK2 mutant | percent response, % at 10 µM; in the data active = percent response mostly above about 71%, no sharp cut-off; inactive = mostly below about 38%;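 note: higher means compound restores mutant binding toward wildtype level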
MEKK3-MEK5 inh: MEKK3-MEK5 PB1 inhibition, single concentration confirmation; shares compounds with MEKK3 PB1 HTS; bead flow cytometry, Alexa488-MEK5 binding to MEKK3; stronger effect = lower value; binding response (% of control), % at 10 µM; hit rate 1.8% among 5,900; AID 1894;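 active = binding response below 72% of control, or above a set upper limit, though filed actives all read lower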;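 note: 100% = DMSO only wells and 0% = binding blocked by excess unlabeled MEK5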
* marks the source's active call; other numbers are inactive results; · = not tested or not shown; [ ] = dose if it differs, or a comment.

SMILES	MEKK2 mut-MEK5	Lipid droplet	MEKK2 WT-MEK5	MEKK3 PB1 HTS	MEKK2wt confirm	MEKK2mut-MEK5	MEKK3-MEK5 inh
CCCOc1cccc(-c2cc(C(=O)NN)c3ccccc3n2)c1	1.0	0.5	105.0	106.0	·	·	·
O=C(CCC(=O)Nc1ccccc1)NNC(=O)COc1ccccc1	-3.0	2.5	91.0	87.0	·	·	·
O=C1NC(c2ccccc2)=N/C1=C/c1ccco1	2.0	-16.3	111.0	138.0*	104.0	0.0	101.0
Cc1ccnc2nc(C(=O)OCC(=O)NC(=O)NCc3ccco3)nn12	1.0	-1.3	102.0	109.0	·	·	·
CCC(=O)Nc1nc(C)c(-c2csc(Nc3ccc(S(=O)(=O)Nc4cc(C)on4)cc3)n2)s1	-1.0	-13.1	91.0	94.0	·	·	·
Cc1cc(C)cc(N(CC(=O)NC2CCCC2)C(=O)CCC(=O)Nc2cc(C)ccn2)c1	-2.0	-0.6	92.0	98.0	·	·	·
COc1ccc(CNc2nc(-c3cccnc3)nn2C(C)=O)cc1	-42.0	-5.0	7.0*[inhibitor]	5.0*[inhibitor]	107.0	2.0	106.0
COCCNC(=O)CN(C(=O)CCC(=O)Nc1ccccn1)c1ccccc1F	-1.0	21.1	86.0	70.0*[inhibitor]	103.0	4.0	100.0
CCOC(=O)/C(C#N)=C/C1=C(N2CCOCC2)C(C)(C)OCC1	4.0	-1.6	99.0	99.0	·	·	·
O=C(O)/C(=C\c1cccc(OCc2ccccc2)c1)c1ccc(F)cc1	-8.0	4.2	93.0	94.0	·	·	·
c1ccc(CSc2ccc(-c3cccs3)nn2)cc1	1.0	-6.4	106.0	129.0*	94.0	-1.0	92.0
CCC1(CC)C(=O)C2=C3C1[C@H](C(=O)OC)CC(C(=O)OC)C[C@H]3[C@H]1C(=O)N(c3ccccc3)C(=O)[C@H]1[C@H]2C (stereo partly drawn)	-9.0	·	75.0	57.0*[inhibitor]	96.0	6.0	97.0

Source: PubChem
